Several values for one entry are separate records, joined by “and”; a condition that tells them apart may be missing. Identical values can stand only once.
Tested on: Fibroblast
Experiment: Multiplex assay against human fibroblast
Assay type: toxicity, cell-based
Summary of the method: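 With compound added, live cells were imaged on a CQ1 microscope at 37°C and 5% CO2; staining with Hoechst33342, BioTracker Green Microtubule Cytoskeleton Dye, MitoTracker Red and Annexin V Alexa Fluor 680 had been done at seeding. The CellPathfinder machine-learning gating scheme split cells into Hoechst high-intensity objects or normal cells, normal cells into healthy, pyknosed or fragmented nuclei, and pyknosed cells into mitotic or apoptotic. The tubulin, mitochondrial-mass and membrane-permeability phenotypes are per cents of healthy-nucleus cells.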

[1] = 12 h, 1 µM, compound concentration 1 uM, replicate 1
[2] = 12 h, 1 µM, compound concentration 1 uM, replicate 2
[3] = 12 h, 10 µM, compound concentration 10 uM, replicate 1
[4] = 12 h, 10 µM, compound concentration 10 uM, replicate 2
[5] = 24 h, 1 µM, compound concentration 1 uM, replicate 1
[6] = 24 h, 1 µM, compound concentration 1 uM, replicate 2
[7] = 24 h, 10 µM, compound concentration 10 uM, replicate 1
[8] = 24 h, 10 µM, compound concentration 10 uM, replicate 2
[9] = 48 h, 1 µM, compound concentration 1 uM, replicate 1
[10] = 48 h, 1 µM, compound concentration 1 uM, replicate 2
[11] = 48 h, 10 µM, compound concentration 10 uM, replicate 1
[12] = 48 h, 10 µM, compound concentration 10 uM, replicate 2

## CN(C)C(=O)N[C@H]1CC[C@H](CCN2CCN(c3cccc(Cl)c3Cl)CC2)CC1.Cl [CARIPRAZINE HYDROCHLORIDE]
[1]
  Population Apoptotic (%): 65%
  Population Fragmented Nuclei (%): 15%
  Population Healthy Nuclei (%): 51%
  Population Hoechst High Intensity Objects (%): 6%
  Population Membrane Permeable-Phenotype (%): 32%
  Population Mitochondria Different-Phenotype (%): 10%
  Population Mitotic Cells (%): 34%
  Population Normal (%): 93%
  Population Pyknosed Nuclei (%): 33%
  Population Tubulin-Different-Phenotype (%): 45%
  Total Cell Count: 83
[2]
  Population Apoptotic (%): 60%
  Population Fragmented Nuclei (%): 7%
  Population Healthy Nuclei (%): 84%
  Population Membrane Permeable-Phenotype (%): 6%
  Population Mitochondria Different-Phenotype (%): 29%
  Population Mitotic Cells (%): 40%
  Population Pyknosed Nuclei (%): 8%
  Population Tubulin-Different-Phenotype (%): 22%
  Total Cell Count: 61
[3]
  Population Apoptotic (%): 71%
  Population Fragmented Nuclei (%): 26%
  Population Healthy Nuclei (%): 38%
  Population Hoechst High Intensity Objects (%): 16%
  Population Membrane Permeable-Phenotype (%): 16%
  Population Mitochondria Different-Phenotype (%): 28%
  Population Mitotic Cells (%): 28%
  Population Normal (%): 83%
  Population Pyknosed Nuclei (%): 34%
  Population Tubulin-Different-Phenotype (%): 92%
  Total Cell Count: 155
[4]
  Population Apoptotic (%): 36%
  Population Fragmented Nuclei (%): 17%
  Population Healthy Nuclei (%): 57%
  Population Hoechst High Intensity Objects (%): 3%
  Population Membrane Permeable-Phenotype (%): 47%
  Population Mitochondria Different-Phenotype (%): 95%
  Population Mitotic Cells (%): 63%
  Population Normal (%): 96%
  Population Pyknosed Nuclei (%): 25%
  Population Tubulin-Different-Phenotype (%): 95%
  Total Cell Count: 79
[5]
  Population Apoptotic (%): 72%
  Population Fragmented Nuclei (%): 21%
  Population Healthy Nuclei (%): 49%
  Population Hoechst High Intensity Objects (%): 10%
  Population Membrane Permeable-Phenotype (%): 21%
  Population Mitochondria Different-Phenotype (%): 11%
  Population Mitotic Cells (%): 28%
  Population Normal (%): 89%
  Population Pyknosed Nuclei (%): 29%
  Population Tubulin-Different-Phenotype (%): 45%
  Total Cell Count: 95
[6]
  Population Apoptotic (%): 66%
  Population Fragmented Nuclei (%): 6%
  Population Healthy Nuclei (%): 84%
  Population Hoechst High Intensity Objects (%): 4%
  Population Membrane Permeable-Phenotype (%): 7%
  Population Mitochondria Different-Phenotype (%): 22%
  Population Mitotic Cells (%): 33%
  Population Normal (%): 95%
  Population Pyknosed Nuclei (%): 9%
  Population Tubulin-Different-Phenotype (%): 14%
  Total Cell Count: 67
[7]
  Population Apoptotic (%): 70%
  Population Fragmented Nuclei (%): 23%
  Population Healthy Nuclei (%): 54%
  Population Hoechst High Intensity Objects (%): 18%
  Population Membrane Permeable-Phenotype (%): 17%
  Population Mitochondria Different-Phenotype (%): 36%
  Population Mitotic Cells (%): 29%
  Population Normal (%): 81%
  Population Pyknosed Nuclei (%): 21%
  Population Tubulin-Different-Phenotype (%): 82%
  Total Cell Count: 190
[8]
  Population Apoptotic (%): 94%
  Population Healthy Nuclei (%): 55%
  Population Hoechst High Intensity Objects (%): 3%
  Population Membrane Permeable-Phenotype (%): 42%
  Population Mitochondria Different-Phenotype (%): 95%
  Population Mitotic Cells (%): 5%
  Population Normal (%): 96%
  Population Pyknosed Nuclei (%): 20%
  Population Tubulin-Different-Phenotype (%): 95%
  Total Cell Count: 87
[9]
  Population Apoptotic (%): 65%
  Population Fragmented Nuclei (%): 35%
  Population Healthy Nuclei (%): 46%
  Population Hoechst High Intensity Objects (%): 7%
  Population Membrane Permeable-Phenotype (%): 20%
  Population Mitochondria Different-Phenotype (%): 4%
  Population Mitotic Cells (%): 35%
  Population Normal (%): 92%
  Population Pyknosed Nuclei (%): 18%
  Population Tubulin-Different-Phenotype (%): 56%
  Total Cell Count: 117
[10]
  Population Apoptotic (%): 60%
  Population Fragmented Nuclei (%): 25%
  Population Healthy Nuclei (%): 69%
  Population Hoechst High Intensity Objects (%): 11%
  Population Membrane Permeable-Phenotype (%): 7%
  Population Mitochondria Different-Phenotype (%): 3%
  Population Mitotic Cells (%): 40%
  Population Normal (%): 88%
  Population Pyknosed Nuclei (%): 5%
  Population Tubulin-Different-Phenotype (%): 38%
  Total Cell Count: 103
[11]
  Population Apoptotic (%): 80%
  Population Fragmented Nuclei (%): 37%
  Population Healthy Nuclei (%): 53%
  Population Hoechst High Intensity Objects (%): 31%
  Population Membrane Permeable-Phenotype (%): 10%
  Population Mitochondria Different-Phenotype (%): 20%
  Population Mitotic Cells (%): 20%
  Population Normal (%): 68%
  Population Pyknosed Nuclei (%): 9%
  Population Tubulin-Different-Phenotype (%): 81%
  Total Cell Count: 235
[12]
  Population Apoptotic (%): 33%
  Population Fragmented Nuclei (%): 33%
  Population Healthy Nuclei (%): 63%
  Population Hoechst High Intensity Objects (%): 32%
  Population Membrane Permeable-Phenotype (%): 7%
  Population Mitochondria Different-Phenotype (%): 12%
  Population Mitotic Cells (%): 66%
  Population Normal (%): 67%
  Population Pyknosed Nuclei (%): 2%
  Population Tubulin-Different-Phenotype (%): 85%
  Total Cell Count: 162

## CN1C(=O)c2sccc2N(C)c2nc(Nc3ccc(S(N)(=O)=O)cc3)ncc21
[3]
  Population Apoptotic (%): 73% and 80%
  Population Fragmented Nuclei (%): 30% and 28%
  Population Healthy Nuclei (%): 50% and 56%
  Population Hoechst High Intensity Objects (%): 9% and 15%
  Population Membrane Permeable-Phenotype (%): 7% and 4%
  Population Mitochondria Different-Phenotype (%): 7%
  Population Mitotic Cells (%): 26% and 20%
  Population Normal (%): 90% and 84%
  Population Pyknosed Nuclei (%): 18% and 14%
  Population Tubulin-Different-Phenotype (%): 3% and 7%
  Total Cell Count: 224 and 198
[4]
  Population Fragmented Nuclei (%): 52%
  Population Healthy Nuclei (%): 36% and 33%
  Population Hoechst High Intensity Objects (%): 32% and 34%
  Population Membrane Permeable-Phenotype (%): 13% and 8%
  Population Mitochondria Different-Phenotype (%): 13% and 0%
  Population Mitotic Cells (%): 42% and 100%
  Population Normal (%): 67% and 65%
  Population Pyknosed Nuclei (%): 11% and 13%
  Population Tubulin-Different-Phenotype (%): 4% and 0%
  Total Cell Count: 91 and 55
[7]
  Population Apoptotic (%): 55% and 72%
  Population Fragmented Nuclei (%): 23% and 27%
  Population Healthy Nuclei (%): 60% and 52%
  Population Hoechst High Intensity Objects (%): 14% and 16%
  Population Membrane Permeable-Phenotype (%): 8%
  Population Mitochondria Different-Phenotype (%): 2%
  Population Mitotic Cells (%): 44% and 27%
  Population Normal (%): 85% and 83%
  Population Pyknosed Nuclei (%): 15% and 20%
  Population Tubulin-Different-Phenotype (%): 5% and 3%
  Total Cell Count: 219 and 217
[8]
  Population Apoptotic (%): 45% and 50%
  Population Fragmented Nuclei (%): 59% and 52%
  Population Healthy Nuclei (%): 23% and 36%
  Population Hoechst High Intensity Objects (%): 33% and 37%
  Population Membrane Permeable-Phenotype (%): 0%
  Population Mitochondria Different-Phenotype (%): 6% and 0%
  Population Mitotic Cells (%): 54% and 50%
  Population Normal (%): 66% and 62%
  Population Pyknosed Nuclei (%): 17% and 11%
  Population Tubulin-Different-Phenotype (%): 6% and 15%
  Total Cell Count: 96 and 58

## CCN(CC)CCCCNc1ncc2cc(-c3cc(OC)cc(OC)c3)c(NC(=O)NC(C)(C)C)nc2n1 [PD-173074]
[1]
  Population Apoptotic (%): 61%
  Population Fragmented Nuclei (%): 20%
  Population Hoechst High Intensity Objects (%): 70%
  Population Membrane Permeable-Phenotype (%): 2%
  Population Mitotic Cells (%): 38%
  Population Normal (%): 29%
  Population Pyknosed Nuclei (%): 63%
  Population Tubulin-Different-Phenotype (%): 8%
  Total Cell Count: 749
[2]
  Population Apoptotic (%): 67%
  Population Fragmented Nuclei (%): 46%
  Population Healthy Nuclei (%): 15%
  Population Hoechst High Intensity Objects (%): 72%
  Population Membrane Permeable-Phenotype (%): 13%
  Population Mitochondria Different-Phenotype (%): 0%
  Population Mitotic Cells (%): 32%
  Population Normal (%): 27%
  Population Pyknosed Nuclei (%): 38%
  Population Tubulin-Different-Phenotype (%): 0%
  Total Cell Count: 352
[3]
  Population Apoptotic (%): 60%
  Population Fragmented Nuclei (%): 44%
  Population Healthy Nuclei (%): 34%
  Population Hoechst High Intensity Objects (%): 57%
  Population Membrane Permeable-Phenotype (%): 0%
  Population Mitotic Cells (%): 39%
  Population Normal (%): 42%
  Population Pyknosed Nuclei (%): 20%
  Population Tubulin-Different-Phenotype (%): 6%
  Total Cell Count: 786
[4]
  Population Apoptotic (%): 66%
  Population Fragmented Nuclei (%): 54%
  Population Healthy Nuclei (%): 32%
  Population Hoechst High Intensity Objects (%): 61%
  Population Membrane Permeable-Phenotype (%): 16%
  Population Mitochondria Different-Phenotype (%): 4%
  Population Mitotic Cells (%): 33%
  Population Normal (%): 38%
  Population Pyknosed Nuclei (%): 12%
  Population Tubulin-Different-Phenotype (%): 8%
  Total Cell Count: 189
[5]
  Population Apoptotic (%): 59%
  Population Fragmented Nuclei (%): 32%
  Population Healthy Nuclei (%): 13%
  Population Hoechst High Intensity Objects (%): 74%
  Population Membrane Permeable-Phenotype (%): 0%
  Population Mitotic Cells (%): 40%
  Population Normal (%): 25%
  Population Pyknosed Nuclei (%): 53%
  Population Tubulin-Different-Phenotype (%): 9%
  Total Cell Count: 594
[6]
  Population Apoptotic (%): 62%
  Population Fragmented Nuclei (%): 44%
  Population Healthy Nuclei (%): 12%
  Population Hoechst High Intensity Objects (%): 72%
  Population Membrane Permeable-Phenotype (%): 16%
  Population Mitochondria Different-Phenotype (%): 0%
  Population Mitotic Cells (%): 37%
  Population Normal (%): 27%
  Population Pyknosed Nuclei (%): 43%
  Population Tubulin-Different-Phenotype (%): 0%
  Total Cell Count: 339
[7]
  Population Apoptotic (%): 51%
  Population Fragmented Nuclei (%): 42%
  Population Healthy Nuclei (%): 39%
  Population Membrane Permeable-Phenotype (%): 2%
  Population Mitochondria Different-Phenotype (%): 0%
  Population Mitotic Cells (%): 48%
  Population Pyknosed Nuclei (%): 18%
  Population Tubulin-Different-Phenotype (%): 5%
  Total Cell Count: 734
[8]
  Population Apoptotic (%): 60%
  Population Fragmented Nuclei (%): 58%
  Population Healthy Nuclei (%): 28%
  Population Hoechst High Intensity Objects (%): 58%
  Population Membrane Permeable-Phenotype (%): 28%
  Population Mitochondria Different-Phenotype (%): 14%
  Population Mitotic Cells (%): 40%
  Population Normal (%): 41%
  Population Pyknosed Nuclei (%): 13%
  Population Tubulin-Different-Phenotype (%): 19%
  Total Cell Count: 177
